Measured values reported in ChEMBL document CHEMBL1157673, “Synthesis and in vitro evaluation of fluorinated diphenyloxide derivatives and sulfur analogs as serotonin transporter ligands” (Bioorg Med Chem, 2010).

What was measured:
[1] = molecular target: T1, Sodium-dependent dopamine transporter (Homo sapiens, UniProt Q01959); test: Displacement of [3H]WIN-35428 from human cloned DAT expressed in HEK293 cells; type: cell-based; details: in the assay text read “[3H]GBR12935” for “[3H]WIN-35428”
T1 sequence (Q01959 whole entry): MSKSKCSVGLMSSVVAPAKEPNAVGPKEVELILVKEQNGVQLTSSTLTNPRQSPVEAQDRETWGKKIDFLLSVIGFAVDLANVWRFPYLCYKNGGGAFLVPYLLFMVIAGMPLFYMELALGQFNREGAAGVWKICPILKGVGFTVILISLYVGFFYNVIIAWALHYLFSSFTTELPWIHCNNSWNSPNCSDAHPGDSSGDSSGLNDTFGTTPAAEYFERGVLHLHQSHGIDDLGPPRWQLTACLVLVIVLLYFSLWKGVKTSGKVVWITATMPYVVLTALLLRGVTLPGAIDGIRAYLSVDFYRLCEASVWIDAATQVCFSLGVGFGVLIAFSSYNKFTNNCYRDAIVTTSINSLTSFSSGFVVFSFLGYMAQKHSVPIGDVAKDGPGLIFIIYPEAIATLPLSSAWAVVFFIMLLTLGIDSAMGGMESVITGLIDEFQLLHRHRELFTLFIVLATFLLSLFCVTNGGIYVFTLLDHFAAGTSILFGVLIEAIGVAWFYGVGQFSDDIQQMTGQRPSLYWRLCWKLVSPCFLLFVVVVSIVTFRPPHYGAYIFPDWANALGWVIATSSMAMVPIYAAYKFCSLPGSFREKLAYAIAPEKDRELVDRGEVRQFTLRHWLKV
Summary of the method: (§1)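 Each compound was first tested at 100 nM against tritiated radioligand binding. A Ki was determined only where that concentration inhibited at least 50% of specific binding (IC50 <100 nM).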

[2] = molecular target: Sodium-dependent serotonin transporter (Homo sapiens, UniProt P31645); test: Displacement of [3H]citalopram from human cloned SERT expressed in HEK293 cells; type: cell-based; summary of the method: as §1
Chain of Sodium-dependent serotonin transporter (P31645 whole entry): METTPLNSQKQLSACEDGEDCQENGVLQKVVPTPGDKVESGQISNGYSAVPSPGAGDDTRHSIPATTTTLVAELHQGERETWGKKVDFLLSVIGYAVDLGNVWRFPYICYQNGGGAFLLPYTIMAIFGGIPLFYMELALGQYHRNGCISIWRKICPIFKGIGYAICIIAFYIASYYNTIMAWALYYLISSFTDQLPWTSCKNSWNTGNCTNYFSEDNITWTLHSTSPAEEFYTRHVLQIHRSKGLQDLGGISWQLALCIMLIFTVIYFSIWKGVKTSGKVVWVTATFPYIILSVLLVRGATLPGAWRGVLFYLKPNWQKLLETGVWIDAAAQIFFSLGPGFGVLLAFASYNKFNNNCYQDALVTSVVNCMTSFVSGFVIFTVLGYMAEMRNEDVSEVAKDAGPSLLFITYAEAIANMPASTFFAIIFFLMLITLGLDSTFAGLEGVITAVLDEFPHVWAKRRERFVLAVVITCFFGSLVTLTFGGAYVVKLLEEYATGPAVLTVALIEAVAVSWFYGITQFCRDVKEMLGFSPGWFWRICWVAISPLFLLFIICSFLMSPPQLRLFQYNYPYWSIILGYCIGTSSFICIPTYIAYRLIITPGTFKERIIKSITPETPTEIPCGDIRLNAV

[3] = molecular target: Sodium-dependent noradrenaline transporter (Homo sapiens, UniProt P23975); test: Displacement of [3H]nisoxetine from human cloned NET expressed in HEK293 cells; type: cell-based; summary of the method: as §1
Chain of Sodium-dependent noradrenaline transporter (P23975 whole entry): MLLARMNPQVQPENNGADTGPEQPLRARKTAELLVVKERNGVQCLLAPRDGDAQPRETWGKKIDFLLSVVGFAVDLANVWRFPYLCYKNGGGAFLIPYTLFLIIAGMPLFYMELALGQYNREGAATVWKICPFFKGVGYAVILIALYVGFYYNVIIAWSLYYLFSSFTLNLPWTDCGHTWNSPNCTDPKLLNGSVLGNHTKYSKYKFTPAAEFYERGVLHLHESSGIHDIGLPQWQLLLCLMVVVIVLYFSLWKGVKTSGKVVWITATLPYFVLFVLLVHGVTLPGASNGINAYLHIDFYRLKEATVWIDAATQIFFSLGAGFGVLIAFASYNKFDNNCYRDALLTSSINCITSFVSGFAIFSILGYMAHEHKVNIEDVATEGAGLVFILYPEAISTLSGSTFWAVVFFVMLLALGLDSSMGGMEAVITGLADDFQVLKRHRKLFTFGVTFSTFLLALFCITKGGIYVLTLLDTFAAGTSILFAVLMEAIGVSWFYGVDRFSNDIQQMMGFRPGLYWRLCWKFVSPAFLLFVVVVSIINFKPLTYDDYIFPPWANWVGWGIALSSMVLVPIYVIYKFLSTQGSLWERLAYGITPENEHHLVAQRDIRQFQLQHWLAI

[4] = molecular target: T1, Sodium-dependent dopamine transporter; test: Displacement of [3H]GBR12935 from human cloned DAT expressed in HEK293 cells

Structure (SMILES)	Ki [1]	Ki [2]	Ki [3]	Ki [4]
Cc1ccc(Oc2ccc(OCCF)cc2CN(C)C)c(N)c1	4190 nM	401 nM	667 nM	
Cc1ccc(Oc2cc(OCCCF)ccc2CN(C)C)c(N)c1	> 1000 nM	445 nM	> 500 nM	
Cc1ccc(Oc2ccc(OCCCCF)cc2CN(C)C)c(N)c1		12 nM	406 nM	3600 nM
Cc1ccc(Oc2ccc(OCCCF)cc2CN(C)C)c(N)c1	6980 nM	7 nM	632 nM	
CN(C)Cc1ccccc1Oc1ccc(I)cc1N		0.171 nM		

Results, then the compound that gave them:

Ki [1]	Ki [2]	Ki [3]	Ki [4]	Structure (SMILES)
960 nM	7 nM	503 nM		Cc1ccc(Oc2cc(F)ccc2CN(C)C)c(N)c1
1220 nM	13 nM	1200 nM		Cc1ccc(Sc2cc(F)ccc2CN(C)C)c(N)c1
	8 nM	1240 nM	503 nM	Cc1ccc(Oc2ccc(F)cc2CN(C)C)c(N)c1
726 nM	519 nM	8850 nM		Cc1ccc(Oc2cc(OCCF)ccc2CN(C)C)c(N)c1
